Compound activity (PubChem)
In the library only some 2.2% were active in any assay of this set; here they are far more common.
FXIa inh 1536: blocks human coagulation factor XIa protease activity | P03951 | purified FXIa, Boc-Glu-Ala-Arg-AMC fluorogenic substrate | inhibition, % at 5 µM | hit rate 0.14% among 220,000;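 active = inhibition of at least 40%; inactive = inhibition below 40%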;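 note: fluorescence of freed AMC excited at 355 nm; 0% = enzyme without compound and 100% = no enzyme blank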
Target sequence (P03951 19-387 limits assumed): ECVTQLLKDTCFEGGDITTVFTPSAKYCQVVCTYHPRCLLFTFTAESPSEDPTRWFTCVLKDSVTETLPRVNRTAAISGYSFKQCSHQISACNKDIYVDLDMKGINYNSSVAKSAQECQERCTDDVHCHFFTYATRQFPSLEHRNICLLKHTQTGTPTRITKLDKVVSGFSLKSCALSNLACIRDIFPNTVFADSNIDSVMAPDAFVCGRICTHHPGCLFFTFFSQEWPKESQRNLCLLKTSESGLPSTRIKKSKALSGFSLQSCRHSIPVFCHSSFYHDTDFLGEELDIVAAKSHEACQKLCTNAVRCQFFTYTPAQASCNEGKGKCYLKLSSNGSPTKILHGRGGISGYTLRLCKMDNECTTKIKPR
Target sequence (P03951 388-625 limits assumed): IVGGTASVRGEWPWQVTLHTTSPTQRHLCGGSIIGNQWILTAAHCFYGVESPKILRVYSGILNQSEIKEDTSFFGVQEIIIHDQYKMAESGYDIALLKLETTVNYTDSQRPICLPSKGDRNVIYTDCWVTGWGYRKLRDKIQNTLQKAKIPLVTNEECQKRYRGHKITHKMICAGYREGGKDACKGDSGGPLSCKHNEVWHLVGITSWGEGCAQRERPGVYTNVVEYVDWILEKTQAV
Wee1 stabilizer: inhibitors of human Wee1 degradation. hit rate 1.2% among 220,000. HeLa Luc-Wee1K328M stability, luciferase luminescence; 100% = proteasome inhibitor MG132 effect. P30291. reporter increase, % at 5 µM;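 active = activation above the mean of all tested compounds plus 3 SD, set per screening run, cut at about 8.8% in these data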;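 note: cells exposed to compound for 20 h before luminescence read; 0% = DMSO alone and 100% = MG132 at 30 µM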
FXIIa inh: blocks human coagulation factor XIIa protease activity. purified FXIIa, Boc-QGR-AMC fluorogenic substrate, 2 h. P00748. hit rate 0.3% among 220,000. inhibition, % at 5 µM; in the data active = inhibition above about 40%;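 note: 0% = enzyme with no compound and 100% = blank without enzyme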
Thrombin inh: thrombin (human) inhibition. alpha-thrombin, Boc-VPR-AMC fluorogenic substrate cleavage. inhibition, % at 5 µM. hit rate 0.26% among 220,000;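 active = inhibition at or above 40%; inactive = inhibition below 40%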;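 note: 0% = enzyme with no compound and 100% = wells without enzyme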
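Material: Human alpha-thrombin protein | Buffer or medium: pH 7.5 Tris-saline with Tween 20 | Reagent: Boc-VPR-AMC substrate, 15 µM final | Schedule: Reaction at ambient temperature | Detection: AMC fluorescence at 355 nm excitation and 460 nm emission | Evaluation: Percent inhibition scaled between no-compound controls and no-enzyme blanks | Controls: no-compound enzyme wells and no-enzyme blanks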
hK5 inh: blocks human kallikrein 5 protease activity | Q9Y337 | recombinant hK5, fluorogenic AMC substrate cleavage | inhibition, % at 5 µM | hit rate 0.59% among 210,000 | AID 873;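 active = inhibition of 40% or more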;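 note: 0% = enzyme controls without compound and 100% = no-enzyme blanks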
* = called active by the depositor; / = not tested or not shown.

SMILES	FXIa inh 1536	Wee1 stabilizer	FXIIa inh	Thrombin inh	hK5 inh
Cc1ccnc(N(C(=O)Nc2ccccc2)C2=NCC(C)(C)S2)c1	4	9.7*	9	0	5
Cc1nnc(SCC(=O)Nc2nc3c(s2)CC(C)CC3)s1 (stereo not given)	-5	8.9*	10	5	-19
Nn1c(Cc2cccc3ccccc23)nnc1SCCOc1ccc(F)cc1	21	-2	41*	28	27
Cc1ccccc1NCC(=O)N/N=C\c1ccc2c(c1)OCO2	-1	3	10	-7	19
O=C(CC1c2ccccc2Oc2ccccc21)Nc1ccccc1C(F)(F)F	5	-3	10	19	9
C=CCOc1ccc(CNC(C)(C)CO)cc1OC	2	-2	7	-4	18
CCOc1cc(S(=O)(=O)NCc2ccc(OC)cc2)c(OCC)cc1-n1cnnn1	18	5	20	69*	46*
O=C(c1cc(Cl)nc2ccccc12)N1CCc2ccccc2C1	42*	1	30	3	26
Cc1cc(=O)oc2ccc(OCC(=O)NCc3ccco3)cc12	8	-2	19	-1	3
Nc1nc(SCC(=O)Nc2ccc(OCc3ccccc3)cc2)n[nH]1	23	1	39	-2	44*
O=C(O)c1ccccc1NN=C1CCCCC1	18	9.8*	23	-4	-8
COc1ccc(N(C(=O)c2ccco2)S(=O)(=O)c2cccs2)cc1	11	-2	19	17	-8
CCOCCCNC(=O)C(NC(=O)c1ccccc1O)c1ccc(Cl)cc1 (stereo not given)	-1	0	7	-1	/
Cc1ccsc1/C=N/NC(=O)c1cccnc1	2	4	1	-2	4
COc1ccc(C(=O)/C=C/NCc2ccc(F)cc2)cc1OC	17	1	31	5	62*
COCCCNC(=O)C(F)(F)C(F)(F)C(=O)NCCCOC	19	0	27	9	122*
Cc1noc(C)c1COc1ccc(C(=O)NCc2ccccn2)cc1	-7	1	11	4	41*
Nc1nnc(CCOc2ccc(Cl)cc2)s1	16	3	21	24	44*
Cc1ccc(S(=O)(=O)Nc2ccc3c(c2)c2c(n3S(=O)(=O)c3ccc(C)cc3)CCCC2=O)cc1	14	4	12	27	68*
CCN1CCCc2cc(CN(CCN3CCOCC3)C(=S)Nc3ccc(OC)c(Cl)c3)ccc21	-7	10*	10	-3	-1
COCCNC(=O)c1cc(-c2ccncc2)nc2ccc(S(=O)(=O)N3CCOCC3)cc12	1	0	7	1	-1
CC/C=C/C(=O)N1CC2(CC(c3cccc(NC(=O)CCCCC)c3)=NO2)C[C@H]1C(N)=O (stereo not given in full)	42*	/	16	-2	31
NC(=O)NOCc1ccccc1	45*	0	28	12	23
Cn1cccc1/C=C1\SC(=O)N(CC(=O)Nc2ccc(Cl)cc2)C1=O	2	-2	13	4	-21
NC(CC(=O)O)c1ccc(Br)cc1 (stereo not given)	4	0	-11	-3	-5
SMILES	FXIa inh 1536	Wee1 stabilizer	FXIIa inh	Thrombin inh	hK5 inh
CCn1c(C(C)NC(C)=O)nc2ccccc21 (stereo not given)	5	-2	3	21	57*
CC(=O)N1c2ccccc2N2C(c3c(C)c(C)cc(C)c3C)=NON12	0	-2	6	47*	-4
CCOCCCNC(=O)/C(C#N)=C/c1cc(C)c(O)c(C)c1	1	8.9*	10	-1	3
CC1CCCN(c2ccc(C(=O)NCC3CCCO3)cn2)C1 (stereo not given)	-5	9.6*	15	-9	-20
N#Cc1ccc(NC(=S)NC(=O)CCc2ccc(S(=O)(=O)N3CCOCC3)cc2)cc1	10	1	5	-3	-3
CCOc1ccc(C(=O)C(CCC(CN(C)C)C(=O)c2ccc(OCC)cc2)CN(C)C)cc1 (stereo not given)	-3	-2	5	-12	-14
c1ccc2c(-c3nnc4n3CCCCC4)cc(-c3ccncc3)nc2c1	3	1	13	45*	20
N#Cc1ccc(/C=C\c2nccc3c2[nH]c2ccccc23)cc1	-14	0	-17	-5	-38
CCN1CCN(C(=O)CSc2cc(=O)n(CC)c3ccccc23)CC1	-3	-2	6	1	5
C=CCC1(N(C(C)=O)c2ccccc2C)CCCCC1	-3	-1	6	-6	-3
C/C=C/C(=O)OCC(=O)Nc1nc2ccc(C)cc2s1	-16	-2	-1	-4	2
O=C(O)COc1ccccc1/C=N/NC(=O)CSc1nc2ccccc2n1Cc1ccccc1Cl	7	-1	13	0	2
CC(=O)OCC1(C)CN(c2ccccc2)N(C(C)=O)C1=O (stereo not given)	0	-4	11	-3	12
O=C(C[n+]1ccc(/C=N/O)cc1)N1CCCCC1	3	-2	10	1	1
COc1ccc(N(C(=O)c2ccco2)S(=O)(=O)c2cccc([N+](=O)[O-])c2)cc1	20	1	22	58*	-5
O=C(N/N=C/c1ccccc1OC(F)F)c1cc(-c2ccncc2)nc2ccccc12	1	11*	6	2	4
CC(=O)c1cn(S(=O)(=O)c2ccccc2)c2ccccc12	-6	3	-5	-9	-21
CCc1ccc(Nc2ccc(S(=O)(=O)N3CCOCC3)cc2[N+](=O)[O-])cc1	4	9.7*	10	-5	-2
COc1ccc(NS(=O)(=O)c2cc(NC(=O)c3nc4nc(C)cc(C)n4n3)ccc2C)cc1	-2	3	6	0	2
O=C(Nc1ccc2c(c1)oc1ccccc12)N1CCOCC1	42*	8	13	3	-13
CC(=O)NC(CC(=O)NC1CCCCCC1)c1ccccc1 (stereo not given)	1	-3	11	-1	-23
Cn1c(C(=O)N2CCN(c3ncccn3)CC2)cc2c(=O)n(C)c3ccccc3c21	4	-1	32	0	46*
CCOC(=O)Cn1cnc2c(nnn2-c2ccc(C)cc2)c1=O	-3	-2	7	3	0
COc1cccc(OCc2nc3ccccc3[nH]2)c1	4	11*	11	-6	0
O=C(NNC1=NCCN1Cc1ccccc1)c1cccc(C(F)(F)F)c1	-6	11*	1	-7	-6
C/C(=N/Oc1nc(C)cc(C)n1)c1ccc(Br)cc1	1	0	13	11	41*
CCNc1nc(SC(C)C(=O)Nc2ccccc2)nc(N(C)C)n1 (stereo not given)	0	0	15	1	6
Cc1sc(NC(=O)CN(C)C2CCCCC2)nc1-c1ccc2c(c1)CCN2S(=O)(=O)c1ccccc1	5	-2	14	21	43*
